Reference: publication PMC11134322 (RSC Advances, 2024)

Key:
Type in all cases: cell-based
[1] = tested on: RAW264.7 cells; experiment: Cytotoxicity, CCK-8 assay; conditions: RAW264.7 cells, 24, 48 and 72 h; DEX 27.964 μM, 13b 12.326 μM, 13d 23.684 μM
[2] = tested on: LPS-induced IL-6 release in RAW264.7 cells; experiment: Inhibition of LPS-induced IL-6 production, ELISA; conditions: Mus musculus, RAW264.7, 24 h, read-out: IC50 IL-6
How it was run: (§1)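 Log-phase RAW264.7 cells, 4 × 10^5 cells per mL, were grown 24 h before dosing. They received test compound or indomethacin for 30 min, then LPS (0.5 mg L−1) for a further 24 h. IL-6 or TNF-α in the culture medium was measured by commercial ELISA, reading absorbance at 450 nm against a standard curve. IC50 came from dose–response experiments.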

[3] = tested on: LPS-induced TNF-α release in RAW264.7 cells; experiment: Inhibition of LPS-induced TNF-α production, ELISA; conditions: Mus musculus, RAW264.7, 24 h, read-out: IC50 TNF-α
How it was run: as §1

[4] = tested on: LPS-induced NO release in RAW264.7 cells; experiment: Inhibition of LPS-induced NO release, Griess reagent test; conditions: Mus musculus, RAW264.7, 24 h, read-out: IC50 NO
How it was run: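 Log-phase RAW264.7 cells were seeded at 4 × 10^5 cells per mL in 96-well plates and grown 24 h. They were pretreated with test compound or indomethacin for 30 min, then stimulated with LPS (0.5 mg L−1) for 24 h more. NO in the supernatant was measured by Griess method and quantified against an NaNO2 standard curve. IC50 came from dose–response experiments.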

## C[C@@H]1C[C@H]2[C@@H]3CCC4=CC(=O)C=C[C@]4(C)[C@@]3(F)[C@@H](O)C[C@]2(C)[C@@]1(O)C(=O)CO [DEX, dexamethasone]
[1]
  cytotoxicity: cell activity / proliferation versus control (in words): no discernible change in cell activity
[2]
  IC50: 0.247 ± 0.073 µM
[3]
  IC50: 27.8 ± 0.643 µM
[4]
  IC50: 21.2 ± 0.517 µM
